Reference: ChEMBL document CHEMBL1158044, “Bioactive depsides and anthocyanins from jaboticaba (Myrciaria cauliflora)” (J Nat Prod, 2006)

Columns and labels:
[1] = Cytotoxicity against human HCT 116 cells after 72 hrs; assay type: functional, cell-based; conditions: HCT-116, 72 h
How it was run: (§1)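 Colon cancer cells (10 000) seeded in DMEM with 10% FBS. After 24 h, treated with 1, 5, 10, 30, 50 and 70 µM compound for 72 h in DMEM with 1% FBS. Cells washed with PBS, trypsinized and counted on a Coulter Counter. IC50 derived. EGCG and Polyphenon E served as positive controls.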

[2] = Inhibition of IL8 production in cigarette smoke extract treated human SAE cells at 100 uM; assay type: functional; set-up: scale not given: the % may be the effect or the level left
How it was run: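 Primary human small airway epithelial cells, confluent, passages 4-8, kept in 5% CO2 at 37 °C. CSE made by drawing smoke of one unfiltered 2R1 reference cigarette through 25 mL DPBS, set to pH 7.4, filtered and diluted to 5% in growth medium. Compound (100 µM) added 30 min before 5% CSE. After 24 h, supernatant IL-8 read by ELISA. Two-sided Student's t-test, 5% level.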

SW480 = assay: Cytotoxicity against human SW480 cells after 72 hrs; assay type: functional, cell-based; conditions: SW480, 72 h; how it was run: as §1
HT-29 = assay: Cytotoxicity against human HT-29 cells after 72 hrs; assay type: functional, cell-based; conditions: HT-29, 72 h; how it was run: as §1
[3] = Inhibition of IL8 production in human SAE cells at 100 uM; assay type: functional; set-up: Activity: scale not given: the % may be the effect or the level left
How it was run: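 Confluent human small airway epithelial cells (passages 4-8, 5% CO2, 37 °C) given compound at 100 µM without smoke extract. IL-8 in supernatant measured by ELISA after 24 h. Significance by two-sided Student's t-test at the 5% level.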

[4] = Antiradical activity assessed as DPPH radical scavenging activity; assay type: physicochemical
How it was run: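 DPPH radical scavenging done per an earlier method with 400 µM DPPH. Tested on extracts, fractions and pure compounds, with gallic acid as positive control. IC50 reported.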

Structure (SMILES)	IC50 [1] [µM]	Activity [2] [%]	IC50 (SW480) [µM]	IC50 (HT-29) [µM]	Activity [3] [%]	IC50 [4] [µM]	inhibition at 100 µM ([3]; Homo sapiens, SAE) [%]
OC[C@H]1O[C@@H](Oc2cc3c(O)cc(O)cc3[o+]c2-c2cc(O)c(O)c(O)c2)[C@H](O)[C@@H](O)[C@@H]1O	12	96	20	–	–	–	–
OC[C@H]1O[C@@H](Oc2cc3c(O)cc(O)cc3[o+]c2-c2ccc(O)c(O)c2)[C@H](O)[C@@H](O)[C@@H]1O [KUROMANIN]	100	36.4	100	100	65.3	–	–
O=C(O)Cc1c(O)cc(O)cc1OC(=O)c1ccc(O)c(O)c1	30	70.3	–	–	74.9	61.8	–
COC(=O)Cc1c(O)cc(O)cc1OC(=O)c1ccc(O)c(O)c1 [JABOTICABIN]	–	47.3	–	65	–	51.4	81.3
